Source: ChEMBL document CHEMBL1140966, “Syntheses and evaluation of 3-(3-bromo phenyl)-5-phenyl-1-(thiazolo [4,5-b] quinoxaline-2-yl)-2-pyrazoline derivatives” (Eur J Med Chem, 2008)

Tests used:
[1] = Safety index, ratio of IC50 for human kidney epithelial cells to IC50 for Entamoeba histolytica HMI:IMSS; assay type: toxicity, cell-based, Epithelial cell; conditions: read-out: Ratio IC50
Procedure, shortened: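 Ratio computed as toxicity IC50 in human kidney epithelial cells (concentration killing 50% of cells, MTT) over protozoal IC50 against E. histolytica (concentration killing 50% of amoebae).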

[2] = Cytotoxicity against human kidney epithelial cells after 44 hrs by MTT assay; assay type: cell-based; conditions: Epithelial cell
Procedure, shortened: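 Transformed human kidney epithelial (Graham) cells kept at 37 °C in 5% CO2. Trypsinized cells adjusted to 0.5 million cells/mL and plated with compound. After 44 h, 2 mM MTT added for a further 4 h, then DMSO added to dissolve formazan. Absorbance read at 540 nm with 690 nm reference; % viability calculated against controls.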

Entamoeba histolytica = test: Antiamoebic activity against Entamoeba histolytica HMI:IMSS after 72 hrs by microdilution method; assay type: functional, organism-based
Procedure, shortened: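 E. histolytica HMI:IMSS trophozoites grown in TYIS-33 medium. Compounds dissolved in DMSO, made up to 1 mg/ml with medium, then twofold serial dilutions in 96-well plates. 1.7 × 10⁴ viable organisms/well; plates gassed with nitrogen for 10 min, 37 °C for 72 h. Cells methanol-fixed and eosin-stained, dye released with 0.1 N NaOH, OD read at 490 nm. IC50 taken from linear regression of % inhibition vs log dose.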

Compound	selectivity ratio [1]	IC50 [2] [nM]	IC50 (Entamoeba histolytica) [nM]
Cc1ncc([N+](=O)[O-])n1CCO [METRONIDAZOLE]	> 55.5	> 100000	–
Brc1cccc(C2=NN(c3nc4nc5ccccc5nc4s3)C(c3ccccc3)C2)c1 (centres undefined)	> 428	> 60000	140
Cc1ccc(C2CC(c3cccc(Br)c3)=NN2C(N)=S)cc1 (centres undefined)	–	–	4380
Cc1ccc(/C=C/C(=O)c2cccc(Br)c2)cc1	–	–	2490
Cc1cc(C)c(/C=C/C(=O)c2cccc(Br)c2)c(C)c1	–	–	1800
NC(=S)N1N=C(c2cccc(Br)c2)CC1c1cccc(Cl)c1Cl (centres undefined)	–	–	560
CCc1ccccc1C1CC(c2cccc(Br)c2)=NN1c1nc2nc3ccccc3nc2s1 (centres undefined)	> 24.1	> 60000	2490
Clc1ccccc1C1CC(c2cccc(Br)c2)=NN1c1nc2nc3ccccc3nc2s1 (centres undefined)	> 88.2	> 60000	680
Brc1cccc(C2=NN(c3nc4nc5ccccc5nc4s3)C(c3c[nH]c4ccccc34)C2)c1 (centres undefined)	> 750	> 60000	80
O=C(/C=C/c1ccccc1Cl)c1cccc(Br)c1	–	–	2230
CCc1ccccc1C1CC(c2cccc(Br)c2)=NN1C(N)=S (centres undefined)	–	–	2610
Cc1ccc(C2CC(c3cccc(Br)c3)=NN2c2nc3nc4ccccc4nc3s2)cc1 (centres undefined)	> 600	> 60000	100
NC(=S)N1N=C(c2cccc(Br)c2)CC1c1ccccc1 (centres undefined)	–	–	190
NC(=S)N1N=C(c2cccc(Br)c2)CC1c1ccccc1Cl (centres undefined)	–	–	1900
NC(=S)N1N=C(c2cccc(Br)c2)CC1c1c[nH]c2ccccc12 (centres undefined)	–	–	2280
CC(C)c1ccccc1C1CC(c2cccc(Br)c2)=NN1c1nc2nc3ccccc3nc2s1 (centres undefined)	> 32.1	> 60000	1870
Cc1cc(C)c(C2CC(c3cccc(Br)c3)=NN2c2nc3nc4ccccc4nc3s2)c(C)c1 (centres undefined)	> 46.5	> 60000	1290
Cc1cc(C)c(C2CC(c3cccc(Br)c3)=NN2C(N)=S)c(C)c1 (centres undefined)	–	–	1710
Clc1cccc(C2CC(c3cccc(Br)c3)=NN2c2nc3nc4ccccc4nc3s2)c1Cl (centres undefined)	> 85.7	> 60000	700
O=C(/C=C/c1ccc(Cl)cc1Cl)c1cccc(Br)c1	–	–	1110
CC(C)c1ccccc1C1CC(c2cccc(Br)c2)=NN1C(N)=S (centres undefined)	–	–	2340
CC(C)c1ccccc1/C=C/C(=O)c1cccc(Br)c1	–	–	1920
